Calls of active or inactive are those of the source. No cut-off for these calls is given here.
How the values were obtained:
Mus musculus [1] = experiment: Anticonvulsant activity in CF1 albino mouse assessed as protection against maximal electroshock-induced seizures at 30 mg/kg, ip after 4 hrs; format: functional, organism-based; parameters: dose 30 mg/kg
How it was run: (§1)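 Adult male CF no. 1 albino mice (18-25 g). Test compound suspended in 0.5% methylcellulose and given intraperitoneally at 0.01 mL/g body weight. Maximal electroshock challenge at the stated time. Read-out is the number of animals protected over the number tested; neurotoxicity is scored in parallel.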

Mus musculus [2] = experiment: Anticonvulsant activity in CF1 albino mouse assessed as protection against maximal electroshock-induced seizures at 100 mg/kg, ip after 4 hrs; format: functional, organism-based; parameters: dose 100 mg/kg; how it was run: as §1
Mus musculus [3] = experiment: Anticonvulsant activity in CF1 albino mouse assessed as protection against maximal electroshock-induced seizures at 300 mg/kg, ip after 4 hrs; format: functional, organism-based; parameters: dose 300 mg/kg; how it was run: as §1
Mus musculus [4] = experiment: Anticonvulsant activity in CF1 albino mouse assessed as protection against scMet-induced seizures at 30 mg/kg, ip after 0.5 hrs; format: functional, organism-based; parameters: dose 30 mg/kg
How it was run: (§2)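 Adult male CF no. 1 albino mice (18-25 g) dosed intraperitoneally with compound suspended in 0.5% methylcellulose (0.01 mL/g). Convulsant challenge given subcutaneously as a 0.85% pentylenetetrazol solution in 0.9% saline. Read-out is animals protected over animals tested, with neurotoxicity scored in parallel.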

Mus musculus [5] = experiment: Anticonvulsant activity in CF1 albino mouse assessed as protection against scMet-induced seizures at 100 mg/kg, ip after 0.5 hrs; format: functional, organism-based; parameters: dose 100 mg/kg; how it was run: as §2
Mus musculus [6] = experiment: Anticonvulsant activity in CF1 albino mouse assessed as protection against scMet-induced seizures at 300 mg/kg, ip after 0.5 hrs; format: functional, organism-based; parameters: dose 300 mg/kg; how it was run: as §2
Mus musculus [7] = experiment: Anticonvulsant activity in CF1 albino mouse assessed as protection against scMet-induced seizures at 30 mg/kg, ip after 4 hrs; format: functional, organism-based; parameters: dose 30 mg/kg; how it was run: as §2
Mus musculus [8] = experiment: Anticonvulsant activity in CF1 albino mouse assessed as protection against scMet-induced seizures at 100 mg/kg, ip after 4 hrs; format: functional, organism-based; parameters: dose 100 mg/kg; how it was run: as §2
Mus musculus [9] = experiment: Anticonvulsant activity in CF1 albino mouse assessed as protection against scMet-induced seizures at 300 mg/kg, ip after 4 hrs; format: functional, organism-based; parameters: dose 300 mg/kg; how it was run: as §2
Mus musculus [10] = experiment: Neurotoxicity in CF1 albino mouse at 30 mg/kg, ip after 0.5 hrs; format: toxicity, organism-based; parameters: dose 30 mg/kg, route intraperitoneal; settings: in vivo
How it was run: (§3)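 Male CF no. 1 albino mice (18-25 g) received a single ip dose as a suspension in 0.5% methylcellulose. The read-out was the number of animals showing neurotoxicity (minimal motor impairment) over the number tested.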

Mus musculus [11] = experiment: Neurotoxicity in CF1 albino mouse at 300 mg/kg, ip after 0.5 hrs; format: toxicity, organism-based; parameters: dose 300 mg/kg, route intraperitoneal; settings: in vivo; how it was run: as §3
Mus musculus [12] = experiment: Neurotoxicity in CF1 albino mouse at 30 mg/kg, ip after 4 hrs; format: toxicity, organism-based; parameters: dose 30 mg/kg, route intraperitoneal; settings: in vivo; how it was run: as §3
Mus musculus [13] = experiment: Neurotoxicity in CF1 albino mouse at 100 mg/kg, ip after 4 hrs; format: toxicity, organism-based; parameters: dose 100 mg/kg, route intraperitoneal; settings: in vivo; how it was run: as §3
Mus musculus [14] = experiment: Neurotoxicity in CF1 albino mouse at 300 mg/kg, ip after 4 hrs; format: toxicity, organism-based; parameters: dose 300 mg/kg, route intraperitoneal; settings: in vivo; how it was run: as §3
Rattus norvegicus [15] = experiment: Anticonvulsant activity in albino Sprague-Dawley rat assessed as protection against maximal electroshock-induced seizures at 50 mg/kg, po after 4 hrs; format: functional, organism-based; parameters: dose 50 mg/kg
How it was run: (§4)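 Adult male Sprague-Dawley albino rats (100-150 g) dosed orally with compound suspended in 0.5% methylcellulose (0.04 mL per 10 g). Maximal electroshock challenge at the stated time. Protection is scored in 25% steps as the fraction of animals protected, with neurotoxicity recorded in parallel.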

Rattus norvegicus [16] = experiment: Anticonvulsant activity in albino Sprague-Dawley rat assessed as protection against maximal electroshock-induced seizures at 50 mg/kg, po after 15 mins; format: functional; how it was run: as §4
Rattus norvegicus [17] = experiment: Anticonvulsant activity in albino Sprague-Dawley rat assessed as protection against maximal electroshock-induced seizures at 50 mg/kg, po after 30 mins; format: functional; how it was run: as §4
Rattus norvegicus [18] = experiment: Anticonvulsant activity in albino Sprague-Dawley rat assessed as protection against maximal electroshock-induced seizures at 50 mg/kg, po after 1 hr; format: functional; how it was run: as §4
Rattus norvegicus [19] = experiment: Anticonvulsant activity in albino Sprague-Dawley rat assessed as protection against maximal electroshock-induced seizures at 50 mg/kg, po after 2 hrs; format: functional; how it was run: as §4
Rattus norvegicus [20] = experiment: Neurotoxicity in albino Sprague-Dawley rat at 50 mg/kg, po; format: toxicity, organism-based; parameters: dose 50 mg/kg, route oral; settings: in vivo
How it was run: (§5)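 Neurotoxicity was scored in male Sprague-Dawley albino rats (100-150 g) dosed orally with a suspension in 0.5% methylcellulose. The read-out was the fraction of animals showing neurotoxicity (minimal motor impairment).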

Rattus norvegicus [21] = experiment: Anticonvulsant activity in albino Sprague-Dawley rat assessed as protection against scMet-induced seizures at 50 mg/kg, po after 15 mins; format: functional
How it was run: (§6)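 Male Sprague-Dawley albino rats (100-150 g) were given the compound orally as a suspension in 0.5% methylcellulose. Seizures were induced by subcutaneous pentylenetetrazol, dissolved in 0.9% saline as a 2.82% solution. The read-out was animals protected over animals tested.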

Rattus norvegicus [22] = experiment: Anticonvulsant activity in albino Sprague-Dawley rat assessed as protection against scMet-induced seizures at 50 mg/kg, po after 30 mins; format: functional; how it was run: as §6
Rattus norvegicus [23] = experiment: Anticonvulsant activity in albino Sprague-Dawley rat assessed as protection against scMet-induced seizures at 50 mg/kg, po after 1 hr; format: functional; how it was run: as §6
Rattus norvegicus [24] = experiment: Anticonvulsant activity in albino Sprague-Dawley rat assessed as protection against scMet-induced seizures at 50 mg/kg, po after 2 hrs; format: functional; how it was run: as §6
Rattus norvegicus [25] = experiment: Anticonvulsant activity in albino Sprague-Dawley rat assessed as protection against scMet-induced seizures at 50 mg/kg, po after 4 hrs; format: functional; how it was run: as §6
Rattus norvegicus [26] = experiment: Anticonvulsant activity in po dosed albino Sprague-Dawley rat assessed as protection against maximal electroshock-induced seizures; format: functional
Rattus norvegicus [27] = species: Rattus norvegicus; experiment: Protective index, ratio of TD50 for albino Sprague-Dawley rat to ED50 for maximal electroshock-induced albino Sprague-Dawley rat seizure model; format: functional
How it was run: (§7)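 Protective index is the rat TD50 (minimal motor impairment) divided by the ED50 in the MES or sc pentylenetetrazol test. Male Sprague-Dawley rats were dosed orally in 0.5% methylcellulose, and both values came from probit analysis.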

Rattus norvegicus [28] = experiment: Anticonvulsant activity in po dosed albino Sprague-Dawley rat assessed as protection against scMet-induced seizures; format: functional
How it was run: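 Male Sprague-Dawley albino rats (100-150 g) were dosed orally in 0.5% methylcellulose and tested by MES or by sc pentylenetetrazol (2.82% in 0.9% saline). Doses were varied to give 3-4 points between 0% and 100% protection. ED50 and 95% confidence intervals came from probit analysis.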

Rattus norvegicus [29] = species: Rattus norvegicus; experiment: Protective index, ratio of TD50 for albino Sprague-Dawley rat to ED50 for scMet-induced albino Sprague-Dawley rat seizure model; format: functional; how it was run: as §7
[30] = Neurotoxicity in po dosed albino Sprague-Dawley rat assessed as minimal motor impairment; format: toxicity, organism-based; settings: in vivo
How it was run: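 Rats: male Sprague-Dawley (100-150 g), oral dosing in 0.5% methylcellulose. Doses were varied to give four points between no minimal motor impairment and all animals impaired. TD50 and 95% confidence intervals came from probit analysis.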

Rattus norvegicus [31] = experiment: Anticonvulsant activity in albino Sprague-Dawley rat assessed as protection against scMet-induced seizures at 50 mg/kg, po; format: functional, organism-based; parameters: dose 50 mg/kg; how it was run: as §6
Rattus norvegicus [32] = experiment: Neurotoxicity in albino Sprague-Dawley rat assessed as minimal motor impairment at 200 mg/kg, po; format: toxicity, organism-based; parameters: dose 200 mg/kg, route oral; settings: in vivo; how it was run: as §5
Mus musculus [33] = experiment: Anticonvulsant activity in CF1 albino mouse assessed as protection against maximal electroshock-induced seizures at 30 mg/kg, ip after 0.5 hrs; format: functional, organism-based; parameters: dose 30 mg/kg; how it was run: as §1
Mus musculus [34] = experiment: Anticonvulsant activity in CF1 albino mouse assessed as protection against maximal electroshock-induced seizures at 100 mg/kg, ip after 0.5 hrs; format: functional, organism-based; parameters: dose 100 mg/kg; how it was run: as §1
Mus musculus [35] = experiment: Anticonvulsant activity in CF1 albino mouse assessed as protection against maximal electroshock-induced seizures at 300 mg/kg, ip after 0.5 hrs; format: functional, organism-based; parameters: dose 300 mg/kg; how it was run: as §1

Question: Which Activity (Mus musculus [1]) does the source give for `CC1(C)C(C)(C)C1(Cl)C(N)=O` here?
Answer: Non-toxic

Question: What about the Activity (Mus musculus [2]) of the same compound?
Answer: Non-toxic

Question: What about the Activity (Mus musculus [3]) of the same compound?
Answer: Non-toxic

Question: What about the Activity (Mus musculus [4]) of the same compound?
Answer: Non-toxic

Question: And the Activity (Mus musculus [5])?
Answer: Non-toxic

Question: What about the Activity (Mus musculus [6]) of the same compound?
Answer: Toxic

Question: And the Activity (Mus musculus [7])?
Answer: Non-toxic

Question: And the Activity (Mus musculus [8])?
Answer: Non-toxic

Question: And the Activity (Mus musculus [9])?
Answer: Non-toxic

Question: And the Activity (Mus musculus [10])?
Answer: Non-toxic

Question: And the Activity (Mus musculus [11])?
Answer: Toxic

Question: And the Activity (Mus musculus [12])?
Answer: Non-toxic

Question: What about the Activity (Mus musculus [13]) of the same compound?
Answer: Non-toxic

Question: What about the Activity (Mus musculus [14]) of the same compound?
Answer: Non-toxic

Question: What about the Activity (Rattus norvegicus [15]) of the same compound?
Answer: inactive

Question: What about the Activity (Rattus norvegicus [16]) of the same compound?
Answer: 25%

Question: And the Activity (Rattus norvegicus [17])?
Answer: 25%

Question: What about the Activity (Rattus norvegicus [18]) of the same compound?
Answer: 75%

Question: What about the Activity (Rattus norvegicus [19]) of the same compound?
Answer: 75%

Question: What about the Activity (Rattus norvegicus [20]) of the same compound?
Answer: Not Active

Question: What about the Activity (Rattus norvegicus [21]) of the same compound?
Answer: inactive

Question: What about the Activity (Rattus norvegicus [22]) of the same compound?
Answer: 50%

Question: And the Activity (Rattus norvegicus [23])?
Answer: 50%

Question: And the Activity (Rattus norvegicus [24])?
Answer: 25%

Question: What about the Activity (Rattus norvegicus [25]) of the same compound?
Answer: inactive

Question: What about the ED50 (Rattus norvegicus [26]) of the same compound?
Answer: 97 mg/kg

Question: What about the PI (Rattus norvegicus [27]) of the same compound?
Answer: >2.1

Question: What about the ED50 (Rattus norvegicus [28]) of the same compound?
Answer: 27 mg/kg

Question: What about the PI (Rattus norvegicus [29]) of the same compound?
Answer: >7.8

Question: What about the TD50 [30] of the same compound?
Answer: > 200 mg/kg

Question: What about the Activity (Rattus norvegicus [31]) of the same compound?
Answer: Active

Question: And the Activity (Rattus norvegicus [32])?
Answer: Non-toxic

Question: And the Activity (Mus musculus [33])?
Answer: Non-toxic

Question: What about the Activity (Mus musculus [34]) of the same compound?
Answer: Non-toxic

Question: What about the Activity (Mus musculus [35]) of the same compound?
Answer: Toxic
